This note sets out measurements from ChEMBL document CHEMBL5131507, “Identification of histone deacetylase 10 (HDAC10) inhibitors that modulate autophagy in transformed cells” (Eur J Med Chem, 2022).

Structures are written as SMILES. Active and inactive are the calls of the source. The rule behind the calls is not given here.

In data set [1] the target is T1, Polyamine deacetylase HDAC10 (Danio rerio) (UniProt F1QCV2).
T1 sequence (whole entry): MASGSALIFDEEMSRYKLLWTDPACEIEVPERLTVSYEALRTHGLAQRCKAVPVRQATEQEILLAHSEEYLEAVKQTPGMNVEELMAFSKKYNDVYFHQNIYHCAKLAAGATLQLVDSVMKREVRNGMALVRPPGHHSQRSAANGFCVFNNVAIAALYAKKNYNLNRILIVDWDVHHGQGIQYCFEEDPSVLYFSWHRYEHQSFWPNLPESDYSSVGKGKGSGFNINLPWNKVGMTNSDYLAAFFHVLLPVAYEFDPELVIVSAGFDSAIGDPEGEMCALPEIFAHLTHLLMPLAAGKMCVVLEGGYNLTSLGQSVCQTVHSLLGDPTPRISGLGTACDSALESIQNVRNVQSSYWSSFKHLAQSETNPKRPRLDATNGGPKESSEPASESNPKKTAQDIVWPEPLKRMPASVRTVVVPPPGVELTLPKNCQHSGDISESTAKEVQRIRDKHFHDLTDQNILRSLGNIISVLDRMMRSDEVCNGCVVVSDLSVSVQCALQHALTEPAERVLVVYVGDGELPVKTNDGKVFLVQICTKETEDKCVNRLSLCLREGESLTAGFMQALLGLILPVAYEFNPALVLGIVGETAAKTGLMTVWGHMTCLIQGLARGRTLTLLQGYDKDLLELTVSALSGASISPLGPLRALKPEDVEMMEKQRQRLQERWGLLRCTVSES
In words: Inhibition of zebra fish HDAC10 using Ac-spermidine-AMC as substrate incubated for 25 mins at 1 uM and measured by fluorescence assay relative to control. The method in brief: (§1)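 Ac-spermidine-AMC at 10.5 μM final in pH 7.9 phosphate buffer (NaCl, EDTA, glycerol, Mesna, Tween 20); inhibitors in DMSO. 25 min at 25 °C, stopped with NDA in borate pH 9.5. Read at Ex 330/Em 390 nm; IC50 by nonlinear regression.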

The target of data set [2] is T2, Histone deacetylase 8 (Homo sapiens) (UniProt Q9BY41).
T2 sequence (whole entry): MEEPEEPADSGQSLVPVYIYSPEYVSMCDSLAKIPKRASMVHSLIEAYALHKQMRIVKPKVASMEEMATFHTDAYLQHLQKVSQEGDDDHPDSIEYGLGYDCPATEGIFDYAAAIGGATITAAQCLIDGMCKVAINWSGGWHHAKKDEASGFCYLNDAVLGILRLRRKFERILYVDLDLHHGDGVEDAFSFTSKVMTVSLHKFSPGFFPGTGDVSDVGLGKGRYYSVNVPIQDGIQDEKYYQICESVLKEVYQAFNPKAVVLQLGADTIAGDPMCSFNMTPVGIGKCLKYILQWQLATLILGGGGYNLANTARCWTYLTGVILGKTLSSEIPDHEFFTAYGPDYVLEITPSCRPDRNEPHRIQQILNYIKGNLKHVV
The data set is described as follows: Inhibition of recombinant human HDAC8 using H2N-Arg- His-Lys(Ac)-Lys(Ac)-AMC as substrate incubated for 90 mins at 1 uM and measured after 20 mins by fluorescence assay relative to control. In short, it runs like this:
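Recombinant hHDAC8 run per a commercial fluorometric HDAC8 kit protocol. Substrate H2N-Arg-His-Lys(Ac)-Lys(Ac)-AMC at 50 μM with enzyme and rising inhibitor concentrations, 90 min at 37 °C. Stop solution with inhibitor plus trypsin added, developed 20 min at 37 °C. Read at Ex 355/Em 460 nm.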

In the next data set the test system is HEK293. In words: Cytotoxicity against human HEK293 cells assessed as cell viability at 50 uM measured after 24 hrs by Alamar Blue assay. Format: toxicity, cell-based. The following applies: hek293, 24 h. A general note: Resazurin is reduced to fluorescent resorufin, in cell work by metabolically active cells.
Another data set deals with MV4-11. In words: Induction of autophagy in human MV4-11 cells assessed as increase in autophagic vesicles at 2 to 15 uM measured by cyto-ID green staining based flow cytometry assay. Format: functional, cell-based. The following applies: dose 2-15 µM. The method in brief: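 MV4-11 cells exposed 2–15 μM for 24 h at 37 °C, 5% CO2, with 10 μM chloroquine added to all samples; solvent-treated control. Harvested, PBS-washed, stained with Cyto-ID Green (1:1000 in phenol-red-free RPMI with 5% FCS, 30 min, 37 °C), washed twice, read by flow cytometry. n = 3; two-way ANOVA.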
(In general: A flow cytometer gives signals particle by particle.)

Data set [3] has as its target T3, Polyamine deacetylase HDAC10 (Danio rerio, UniProt F1QCV2).
T3 sequence (F1QCV2 whole entry): T1 sequence (whole entry)
In words: Inhibition of zebra fish HDAC10 using Ac-spermidine-AMC as substrate incubated for 25 mins and measured by fluorescence assay. In short, it runs like this: as §1

Data set [4] deals with T4, Histone deacetylase 1 (Homo sapiens, UniProt Q13547). The data set is described as follows: Inhibition of recombinant human HDAC1 using ZMAL (Z-(Ac)Lys-AMC as substrate incubated for 20 mins at 10 uM and measured by homogenous fluorescence assay relative to control.
A further data set deals with SK-N-BE(2)-C. In words: Induction of autophagy in human SK-N-BE(2)-C cells assessed as increase in lysosomal compartment measured by pH-dependent LysoTracker DND-99 fluorescence assay. The class given is functional, cell-based. In short, it runs like this: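 SK-N-BE(2)-C neuroblastoma cells seeded at 1.5 × 10^5 per well, treated 24 h, then stained 1 h with 50 nM LysoTracker Red DND-99 in medium under standard culture conditions. Washed in ice-cold phenol-red-free RPMI, trypsinized 3 min at 37 °C, pelleted, resuspended in ice-cold phenol-red-free RPMI before measurement.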

The target of data set [5] is T5, Protein deacetylase HDAC6 (Homo sapiens, UniProt Q9UBN7).
T5 sequence (Q9UBN7 whole entry): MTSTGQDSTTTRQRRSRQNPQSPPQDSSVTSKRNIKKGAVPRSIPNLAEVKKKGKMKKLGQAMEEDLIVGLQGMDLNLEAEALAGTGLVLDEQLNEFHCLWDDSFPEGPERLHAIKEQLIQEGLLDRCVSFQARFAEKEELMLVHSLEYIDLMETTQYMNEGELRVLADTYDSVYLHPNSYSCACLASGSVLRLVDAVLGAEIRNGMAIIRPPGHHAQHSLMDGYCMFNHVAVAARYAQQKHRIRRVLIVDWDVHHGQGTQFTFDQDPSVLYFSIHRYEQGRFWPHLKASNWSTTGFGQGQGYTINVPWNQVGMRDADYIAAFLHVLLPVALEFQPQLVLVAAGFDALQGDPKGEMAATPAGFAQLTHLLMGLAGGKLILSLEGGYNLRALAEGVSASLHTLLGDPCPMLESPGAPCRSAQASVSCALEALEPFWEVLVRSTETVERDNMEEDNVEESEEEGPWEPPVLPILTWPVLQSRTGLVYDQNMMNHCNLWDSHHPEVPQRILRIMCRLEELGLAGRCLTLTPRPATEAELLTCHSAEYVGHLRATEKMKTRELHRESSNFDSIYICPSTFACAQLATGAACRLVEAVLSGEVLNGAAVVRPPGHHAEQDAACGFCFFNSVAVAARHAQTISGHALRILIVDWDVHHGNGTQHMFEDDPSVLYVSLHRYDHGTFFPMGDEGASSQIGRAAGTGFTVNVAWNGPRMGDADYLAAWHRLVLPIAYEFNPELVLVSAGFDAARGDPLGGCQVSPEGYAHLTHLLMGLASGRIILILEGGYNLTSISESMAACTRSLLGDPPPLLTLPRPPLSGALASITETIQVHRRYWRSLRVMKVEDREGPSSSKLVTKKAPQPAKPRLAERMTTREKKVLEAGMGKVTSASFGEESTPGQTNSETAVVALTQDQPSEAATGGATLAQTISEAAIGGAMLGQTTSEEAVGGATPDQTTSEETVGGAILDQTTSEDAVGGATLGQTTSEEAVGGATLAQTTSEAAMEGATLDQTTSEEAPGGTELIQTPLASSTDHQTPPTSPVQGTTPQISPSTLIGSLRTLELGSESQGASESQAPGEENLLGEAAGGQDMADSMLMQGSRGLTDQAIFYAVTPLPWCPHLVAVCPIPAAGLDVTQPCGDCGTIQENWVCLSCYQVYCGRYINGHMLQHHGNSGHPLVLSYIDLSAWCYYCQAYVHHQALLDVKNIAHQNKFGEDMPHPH
The data set is described as follows: Inhibition of recombinant human HDAC6 using ZMAL (Z-(Ac)Lys-AMC as substrate incubated for 20 mins and measured by homogenous fluorescence assay.

The target of data set [6] is T4, Histone deacetylase 1. The data set is described as follows: Inhibition of recombinant human HDAC1 using ZMAL (Z-(Ac)Lys-AMC as substrate incubated for 20 mins at 1 uM and measured by homogenous fluorescence assay relative to control.

T4 sequence (Q13547 whole entry): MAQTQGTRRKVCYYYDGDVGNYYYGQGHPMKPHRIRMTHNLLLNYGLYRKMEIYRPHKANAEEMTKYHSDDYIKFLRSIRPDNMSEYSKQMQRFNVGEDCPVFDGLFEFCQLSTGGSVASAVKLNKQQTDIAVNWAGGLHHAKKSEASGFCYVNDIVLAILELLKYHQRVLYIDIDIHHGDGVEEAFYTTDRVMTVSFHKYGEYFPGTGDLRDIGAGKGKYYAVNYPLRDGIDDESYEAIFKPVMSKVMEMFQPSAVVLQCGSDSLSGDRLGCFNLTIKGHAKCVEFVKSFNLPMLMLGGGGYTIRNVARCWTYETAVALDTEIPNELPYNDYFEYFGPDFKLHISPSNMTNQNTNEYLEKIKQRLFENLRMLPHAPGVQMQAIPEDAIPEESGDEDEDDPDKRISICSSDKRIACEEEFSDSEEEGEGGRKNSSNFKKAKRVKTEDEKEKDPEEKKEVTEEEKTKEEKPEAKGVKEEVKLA

In general, inhibition refers to the relative decrease from the control value, in per cent. Consider `O=C(NO)c1ccc(CN2CCCCC2)cc1`, for which the inhibition came out at 4% in [1] and 5% in data set [2]. Further, the Activity with HEK293 came out at 92.6%.
Usually IC50 stands for the concentration at which inhibition is half-maximal. For the molecule `O=C(/C=C/C1CCN(CCc2c[nH]c3ccccc23)CC1)NO`, the result in the data set on MV4-11 and with SK-N-BE(2)-C was Active. Moreover, the results for the IC50 in data set [3] and in data set [5] were 29 nM and 4800 nM, respectively. Moreover, the inhibition on Histone deacetylase 1 [4] is 54%; at Histone deacetylase 1 [6], 7%. Besides, the Activity in the data set with HEK293 came out at 77.3%.
